Assay results taken from ChEMBL document CHEMBL3045677, “Sulfonamide-1,2,4-thiadiazole derivatives as antifungal and antibacterial agents: synthesis, biological evaluation, lipophilicity, and conformational studies” (2010).
In brackets after ≈: the same amount, converted by molar mass.

What was measured:
Fulvia fulva = experiment: Antifungal activity against Passalora fulva TK5318 at 28 degC measured after 72 hr by microdilution method; assay type: functional; settings: TK5318, 72 h
Procedure, shortened: (§1)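 Fungi were kept on malt agar at 4 °C. Spores were washed off with sterile 0.85% saline containing 0.1% Tween 80 and adjusted to about 1.0×10⁵ per well. Compounds were dissolved in DMSO (1 mg/ml stock) and serially diluted in malt broth with inoculum in 96-well plates, 72 h at 28 °C, for MIC. MFC came from subculture into fresh broth for a further 72 h at 28 °C.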

Aspergillus versicolor = experiment: Antifungal activity against Aspergillus versicolor ATCC 11730 at 28 degC measured after 72 hr by microdilution method; assay type: functional; settings: ATCC 11730, 72 h; procedure, shortened: as §1
Aspergillus flavus = experiment: Antifungal activity against Aspergillus flavus ATCC 9643 at 28 degC measured after 72 hr by microdilution method; assay type: functional; settings: ATCC 9643, 72 h; procedure, shortened: as §1
Aspergillus niger = experiment: Antifungal activity against Aspergillus niger ATCC 6275 at 28 degC measured after 72 hr by microdilution method; assay type: functional; settings: ATCC 6275, 72 h; procedure, shortened: as §1
Trichoderma viride = experiment: Antifungal activity against Hypocrea rufa IAM 5061 at 28 degC measured after 72 hr by microdilution method; assay type: functional; settings: IAM 5061, 72 h; procedure, shortened: as §1
Aspergillus fumigatus = experiment: Antifungal activity against plant isolate Aspergillus fumigatus at 28 degC measured after 72 hr by microdilution method; assay type: functional; procedure, shortened: as §1
Penicillium ochrochloron = experiment: Antifungal activity against Penicillium ochrochloron ATCC 9112 at 28 degC measured after 72 hr by microdilution method; assay type: functional; settings: ATCC 9112, 72 h; procedure, shortened: as §1
Talaromyces funiculosus = experiment: Antifungal activity against Talaromyces funiculosus ATCC 36839 at 28 degC measured after 72 hr by microdilution method; assay type: functional; settings: ATCC 36839, 72 h; procedure, shortened: as §1
Listeria monocytogenes [1] = experiment: Antibacterial activity against Listeria monocytogenes NCTC 7973 at […] degC measured after 72 hr by microdilution method; assay type: functional; settings: NCTC 7973, 72 h
Procedure, shortened: (§2)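 Bactericidal endpoint: after the 24 h broth microdilution (1.0×10⁴ CFU per well, LB broth, […] °C), wells were serially subcultured into plates of fresh broth and incubated a further 72 h. MBC was the lowest concentration with no visible growth, taken as 99.5% killing of the original inoculum.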

Proteus mirabilis [2] = experiment: Antibacterial activity against Proteus mirabilis at […] degC measured after 72 hr by microdilution method; assay type: functional; procedure, shortened: as §2
Salmonella typhimurium [3] = experiment: Antibacterial activity against Salmonella enterica subsp. enterica serovar TyphimuriumATCC 13311 at […] degC measured after 72 hr by microdilution method; assay type: functional, Salmonella enterica subsp. enterica serovar Typhimurium; settings: ATCC 13311, 72 h; procedure, shortened: as §2
Pseudomonas aeruginosa [4] = experiment: Antibacterial activity against Pseudomonas aeruginosa ATCC 27853 at […] degC measured after 72 hr by microdilution method; assay type: functional; settings: ATCC 27853, 72 h; procedure, shortened: as §2
Escherichia coli [5] = experiment: Antibacterial activity against Escherichia coli ATCC 35210 at […] degC measured after 72 hr by microdilution method; assay type: functional; settings: ATCC 35210, 72 h; procedure, shortened: as §2
Staphylococcus aureus [6] = experiment: Antibacterial activity against Staphylococcus aureus ATCC 6538 at […] degC measured after 72 hr by microdilution method; assay type: functional; settings: ATCC 6538, 72 h; procedure, shortened: as §2
Micrococcus flavus [7] = experiment: Antibacterial activity against Micrococcus flavus ATCC 10240 at […] degC measured after 72 hr by microdilution method; assay type: functional; settings: ATCC 10240, 72 h; procedure, shortened: as §2
Bacillus cereus [8] = experiment: Antibacterial activity against clinical isolate Bacillus cereus at […] degC measured after 72 hr by microdilution method; assay type: functional; procedure, shortened: as §2
Listeria monocytogenes [9] = experiment: Antibacterial activity against Listeria monocytogenes NCTC 7973 at […] degC measured after 24 hr by microdilution method; assay type: functional; settings: NCTC 7973, 24 h
Procedure, shortened: (§3)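 Bacteria suspended in sterile saline at 1.0×10⁵ CFU/ml and added at 1.0×10⁴ CFU per well to LB broth with compound (1 mg/ml) in 96-well plates. Incubated 24 h at […] °C. MIC was the lowest concentration without visible growth under a binocular microscope. OD 655 nm was read against a blank and a positive control.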

Salmonella typhimurium [10] = experiment: Antibacterial activity against Salmonella enterica subsp. enterica serovar Typhimurium ATCC 13311 at […] degC measured after 24 hr by microdilution method; assay type: functional; settings: ATCC 13311, 24 h; procedure, shortened: as §3
Pseudomonas aeruginosa [11] = experiment: Antibacterial activity against Pseudomonas aeruginosa ATCC 27853 at […] degC measured after 24 hr by microdilution method; assay type: functional; settings: ATCC 27853, 24 h; procedure, shortened: as §3
Proteus mirabilis [12] = experiment: Antibacterial activity against Proteus mirabilis at […] degC measured after 24 hr by microdilution method; assay type: functional; procedure, shortened: as §3
Escherichia coli [13] = experiment: Antibacterial activity against Escherichia coli ATCC 35210 at […] degC measured after 24 hr by microdilution method; assay type: functional; settings: ATCC 35210, 24 h; procedure, shortened: as §3
Staphylococcus aureus [14] = experiment: Antibacterial activity against Staphylococcus aureus ATCC 6538 at […] degC measured after 24 hr by microdilution method; assay type: functional; settings: ATCC 6538, 24 h; procedure, shortened: as §3
Bacillus cereus [15] = experiment: Antibacterial activity against clinical isolate Bacillus cereus at […] degC measured after 24 hr by microdilution method; assay type: functional; procedure, shortened: as §3
Micrococcus flavus [16] = experiment: Antibacterial activity against Micrococcus flavus ATCC 10240 at […] degC measured after 24 hr by microdilution method; assay type: functional; settings: ATCC 10240, 24 h; procedure, shortened: as §3

MIC (Fulvia fulva) [µM] | MIC (Aspergillus versicolor) [µM] | MIC (Aspergillus flavus) [µM] | MIC (Aspergillus niger) [µM] | MIC (Trichoderma viride) [µM] | MIC (Penicillium ochrochloron) [µM] | MIC (Talaromyces funiculosus) [µM] | SMILES | MFC (Fulvia fulva) [µM] | MFC (Aspergillus versicolor) [µM] | MFC (Aspergillus flavus) [µM] | MFC (Aspergillus niger) [µM] | MFC (Trichoderma viride) [µM] | MFC (Aspergillus fumigatus) [µM] | MIC (Aspergillus fumigatus) [µM] | MFC (Penicillium ochrochloron) [µM] | MFC (Talaromyces funiculosus) [µM] | MBC (Listeria monocytogenes [1]) [µM] | MBC (Proteus mirabilis [2]) [µM] | MBC (Salmonella typhimurium [3]) [µM] | MBC (Pseudomonas aeruginosa [4]) [µM] | also measured
11.5 (≈ 5 µg/mL) | 11.5 (≈ 5 µg/mL) | 23 (≈ 9.99 µg/mL) | 23 (≈ 9.99 µg/mL) | 11.5 (≈ 5 µg/mL) | 23 (≈ 9.99 µg/mL) | 11.5 (≈ 5 µg/mL) | COc1cc(Cc2nnc(Nc3ccccc3)s2)c(S(=O)(=O)N(C)C)cc1OC | 23 (≈ 9.99 µg/mL) | 23 (≈ 9.99 µg/mL) | 46 (≈ 20 µg/mL) | 46 (≈ 20 µg/mL) | 23 (≈ 9.99 µg/mL) | 46 (≈ 20 µg/mL) | 11.5 (≈ 5 µg/mL) | 46 (≈ 20 µg/mL) | 23 (≈ 9.99 µg/mL) | 92 (≈ 40 µg/mL) | 46 (≈ 20 µg/mL) | 92 (≈ 40 µg/mL) | 46 (≈ 20 µg/mL) | MBC (Escherichia coli [5]): 46 µM (≈ 20 µg/mL); MBC (Staphylococcus aureus [6]): 92 µM (≈ 40 µg/mL); MBC (Micrococcus flavus [7]): 17.5 µM (≈ 7.6 µg/mL); MBC (Bacillus cereus [8]): 46 µM (≈ 20 µg/mL); MIC (Listeria monocytogenes [9]): 46 µM (≈ 20 µg/mL); MIC (Salmonella typhimurium [10]): 46 µM (≈ 20 µg/mL); MIC (Pseudomonas aeruginosa [11]): 46 µM (≈ 20 µg/mL); MIC (Proteus mirabilis [12]): 46 µM (≈ 20 µg/mL); MIC (Escherichia coli [13]): 46 µM (≈ 20 µg/mL); MIC (Staphylococcus aureus [14]): 46 µM (≈ 20 µg/mL); MIC (Bacillus cereus [15]): 23 µM (≈ 9.99 µg/mL); MIC (Micrococcus flavus [16]): 11.5 µM (≈ 5 µg/mL)
21.3 (≈ 9.99 µg/mL) | 10.7 (≈ 5.02 µg/mL) | 10.7 (≈ 5.02 µg/mL) | 10.7 (≈ 5.02 µg/mL) | 10.7 (≈ 5.02 µg/mL) | 21.3 (≈ 9.99 µg/mL) | 10.7 (≈ 5.02 µg/mL) | COc1cc(Cc2nnc(Nc3ccc(Cl)cc3)s2)c(S(=O)(=O)N(C)C)cc1OC | 85.2 (≈ 40 µg/mL) | 42.6 (≈ 20 µg/mL) | 42.6 (≈ 20 µg/mL) | 42.6 (≈ 20 µg/mL) | 21.3 (≈ 9.99 µg/mL) | 42.6 (≈ 20 µg/mL) | 10.7 (≈ 5.02 µg/mL) | 42.6 (≈ 20 µg/mL) | 21.3 (≈ 9.99 µg/mL) | 85.2 (≈ 40 µg/mL) | 42.6 (≈ 20 µg/mL) | 42.6 (≈ 20 µg/mL) | 85.2 (≈ 40 µg/mL) | MBC (Escherichia coli [5]): 85.2 µM (≈ 40 µg/mL); MBC (Staphylococcus aureus [6]): 42.6 µM (≈ 20 µg/mL); MBC (Micrococcus flavus [7]): 42.6 µM (≈ 20 µg/mL); MBC (Bacillus cereus [8]): 21.3 µM (≈ 9.99 µg/mL); MIC (Listeria monocytogenes [9]): 85.2 µM (≈ 40 µg/mL); MIC (Salmonella typhimurium [10]): 21.3 µM (≈ 9.99 µg/mL); MIC (Pseudomonas aeruginosa [11]): 42.6 µM (≈ 20 µg/mL); MIC (Proteus mirabilis [12]): 21.3 µM (≈ 9.99 µg/mL); MIC (Escherichia coli [13]): 42.6 µM (≈ 20 µg/mL); MIC (Staphylococcus aureus [14]): 21.3 µM (≈ 9.99 µg/mL); MIC (Bacillus cereus [15]): 10.7 µM (≈ 5.02 µg/mL); MIC (Micrococcus flavus [16]): 21.3 µM (≈ 9.99 µg/mL)
